Results reported in ChEMBL document CHEMBL1799960, “Diadenosine 5',5''-(boranated)polyphosphonate analogues as selective nucleotide pyrophosphatase/phosphodiesterase inhibitors” (J Med Chem, 2010).
The source made the active and inactive calls. No cut-off for these calls is given here.

Columns and labels:
[1] = target: T1, Ectonucleotide pyrophosphatase/phosphodiesterase family member 1 (Homo sapiens) (UniProt P22413); assay: Activity of human NPP1 expressed in COS7 cells assessed as production of p-nitrophenol using Ap5A as the substrate at 100 uM after 30 mins by malachite green reagent method; format: cell-based; conditions: COS-7
T1 sequence (whole entry): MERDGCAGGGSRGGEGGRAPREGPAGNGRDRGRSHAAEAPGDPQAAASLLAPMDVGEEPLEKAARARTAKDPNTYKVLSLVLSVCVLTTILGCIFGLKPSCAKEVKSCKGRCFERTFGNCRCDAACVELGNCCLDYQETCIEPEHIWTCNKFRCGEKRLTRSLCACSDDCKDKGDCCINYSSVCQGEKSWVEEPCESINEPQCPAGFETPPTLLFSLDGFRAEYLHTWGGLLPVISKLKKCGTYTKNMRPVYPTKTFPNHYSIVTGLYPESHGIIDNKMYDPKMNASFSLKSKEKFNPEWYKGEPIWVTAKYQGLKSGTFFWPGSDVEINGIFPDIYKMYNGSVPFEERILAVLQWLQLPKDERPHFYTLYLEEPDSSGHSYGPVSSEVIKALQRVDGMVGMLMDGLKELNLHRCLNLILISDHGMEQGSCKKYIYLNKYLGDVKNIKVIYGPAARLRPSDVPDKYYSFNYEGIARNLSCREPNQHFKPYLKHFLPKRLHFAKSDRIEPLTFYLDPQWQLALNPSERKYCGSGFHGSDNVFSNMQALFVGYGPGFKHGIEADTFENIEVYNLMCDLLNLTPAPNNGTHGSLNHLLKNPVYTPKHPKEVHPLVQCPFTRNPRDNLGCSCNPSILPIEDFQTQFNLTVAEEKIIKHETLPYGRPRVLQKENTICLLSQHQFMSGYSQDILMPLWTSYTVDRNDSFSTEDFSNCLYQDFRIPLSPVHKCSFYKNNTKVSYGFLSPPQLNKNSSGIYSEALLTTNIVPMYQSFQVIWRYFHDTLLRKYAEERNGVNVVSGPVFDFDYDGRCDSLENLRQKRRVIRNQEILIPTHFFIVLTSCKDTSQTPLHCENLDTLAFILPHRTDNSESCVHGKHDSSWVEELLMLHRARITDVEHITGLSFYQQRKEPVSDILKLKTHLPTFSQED

[2] = target: T2, Ectonucleoside triphosphate diphosphohydrolase 1 (Homo sapiens) (UniProt P49961); assay: Inhibition of human NTPDase1 expressed in COS7 cells assessed as amount of inorganic phosphate released using ATP as the substrate at 100 uM after 15 mins by malachite green reagent method; format: cell-based; conditions: COS-7
T2 sequence (whole entry): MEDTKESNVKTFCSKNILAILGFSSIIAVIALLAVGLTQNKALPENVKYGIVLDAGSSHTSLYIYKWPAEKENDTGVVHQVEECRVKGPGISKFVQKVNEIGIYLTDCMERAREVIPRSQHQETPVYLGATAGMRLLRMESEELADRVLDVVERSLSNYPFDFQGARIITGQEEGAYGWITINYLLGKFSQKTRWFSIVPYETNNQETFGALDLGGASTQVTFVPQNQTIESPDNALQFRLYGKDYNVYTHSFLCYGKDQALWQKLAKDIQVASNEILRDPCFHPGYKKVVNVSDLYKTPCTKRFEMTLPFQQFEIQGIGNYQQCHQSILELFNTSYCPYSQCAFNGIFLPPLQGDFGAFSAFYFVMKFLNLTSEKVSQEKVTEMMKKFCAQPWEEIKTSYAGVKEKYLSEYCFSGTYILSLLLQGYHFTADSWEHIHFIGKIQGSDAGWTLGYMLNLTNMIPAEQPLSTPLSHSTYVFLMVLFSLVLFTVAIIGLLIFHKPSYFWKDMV
Summary of the method: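 Protein extracts of transfected COS-7 cells (ecto-5'-nucleotidase: 100 μM AMP substrate; NTPDases: 100 μM ATP) were preincubated 3 min at 37 °C in Tris-Ringer pH 7.3 with inhibitor at 100 μM final. After 15 min, malachite green stop; Pi read at 630 nm. Activity given as % of substrate-only control. Mean ± SD of three experiments in triplicate.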

Autotaxin (Homo sapiens) = Autotaxin (Homo sapiens) (UniProt Q13822); assay: Inhibition of human secreted NPP2 expressed in COS7 cells assessed as production of p-nitrophenol using pnp-TMP as the substrate at 100 uM after 15 mins by malachite green reagent method; format: cell-based; conditions: COS-7
Summary of the method: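 Human NPP1, NPP2 (membrane lysate or conditioned medium for the secreted form) or NPP3 from transfected COS-7 cells, preincubated 3 min at 37 °C in 50 mM Tris pH 8.5 buffer with CaCl2, NaCl and KCl. Substrate and inhibitor both at 100 μM final. pnp-TMP: p-nitrophenol read at 405 nm at 15 min. ATP or Ap5A: stopped at 30 min with perchloric acid, then HPLC. Results as % residual activity versus control; three to six experiments in triplicate.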

[3] = target: T3, Ectonucleotide pyrophosphatase/phosphodiesterase family member 3 (Homo sapiens) (UniProt O14638); assay: Inhibition of human NPP3 expressed in COS7 cells assessed as amount of inorganic phosphate released using ATP as the substrate at 100 uM after 15 mins by malachite green reagent method; format: cell-based; conditions: COS-7
T3 sequence (whole entry): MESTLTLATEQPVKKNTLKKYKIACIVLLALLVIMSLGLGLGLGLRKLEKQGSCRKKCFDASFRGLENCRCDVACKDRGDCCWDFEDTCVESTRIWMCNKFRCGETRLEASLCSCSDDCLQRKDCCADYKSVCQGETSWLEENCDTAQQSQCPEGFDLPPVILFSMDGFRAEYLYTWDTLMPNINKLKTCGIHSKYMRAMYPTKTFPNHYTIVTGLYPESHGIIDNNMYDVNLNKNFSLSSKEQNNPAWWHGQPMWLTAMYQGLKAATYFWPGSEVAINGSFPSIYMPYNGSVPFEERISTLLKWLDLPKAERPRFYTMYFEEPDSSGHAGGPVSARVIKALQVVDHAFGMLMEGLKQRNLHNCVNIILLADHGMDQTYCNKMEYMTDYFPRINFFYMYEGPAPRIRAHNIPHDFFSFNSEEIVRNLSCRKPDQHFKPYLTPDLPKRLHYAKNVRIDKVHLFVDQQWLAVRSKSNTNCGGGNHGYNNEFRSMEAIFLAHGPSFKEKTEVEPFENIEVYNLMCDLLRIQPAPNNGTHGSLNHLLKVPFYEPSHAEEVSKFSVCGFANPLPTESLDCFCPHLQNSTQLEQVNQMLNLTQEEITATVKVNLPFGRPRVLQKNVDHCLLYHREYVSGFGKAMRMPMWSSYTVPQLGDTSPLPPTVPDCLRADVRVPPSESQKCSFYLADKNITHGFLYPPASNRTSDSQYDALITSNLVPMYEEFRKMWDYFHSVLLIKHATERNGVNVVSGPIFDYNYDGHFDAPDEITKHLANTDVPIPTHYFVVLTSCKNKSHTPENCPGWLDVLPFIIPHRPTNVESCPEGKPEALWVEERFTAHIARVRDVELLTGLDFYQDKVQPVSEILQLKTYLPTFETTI

P2Y purinoceptor 1 = P2Y purinoceptor 1 (Homo sapiens, UniProt P47900); assay: Agonist activity at GFP tagged-human P2Y1 receptor expressed in human 1321N1 cells assessed as elevation in calcium level after 30 mins by fluorescence spectrophotometric analysis; format: functional, cell-based
Chain of P2Y purinoceptor 1 (P47900 whole entry): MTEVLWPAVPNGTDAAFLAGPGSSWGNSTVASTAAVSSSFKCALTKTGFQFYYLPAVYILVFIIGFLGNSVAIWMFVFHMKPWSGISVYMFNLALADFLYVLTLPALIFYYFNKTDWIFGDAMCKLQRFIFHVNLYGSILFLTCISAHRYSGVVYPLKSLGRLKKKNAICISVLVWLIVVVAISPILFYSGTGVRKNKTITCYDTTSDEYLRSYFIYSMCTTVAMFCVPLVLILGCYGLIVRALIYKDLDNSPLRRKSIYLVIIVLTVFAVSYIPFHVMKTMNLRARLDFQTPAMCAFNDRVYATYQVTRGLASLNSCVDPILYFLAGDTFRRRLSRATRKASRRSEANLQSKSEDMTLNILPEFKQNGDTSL

Activity [1] [%]	inhibition [2]	inhibition (Autotaxin (Homo sapiens)) [%]	inhibition [3] [%]	EC50 (P2Y purinoceptor 1) [µM]	Structure (SMILES)
2.3	inactive	60	90	30	Nc1ncnc2c1ncn2[C@H]1C[C@H](O)[C@@H](COP(=O)(O)CP(=O)(O)OP(=O)(O)CP(=O)(O)OC[C@H]2O[C@@H](n3cnc4c(N)ncnc43)C[C@@H]2O)O1
7.5	inactive	60	90	0.3	BP(=O)(OP(=O)(O)CP(=O)(O)OC[C@H]1O[C@@H](n2cnc3c(N)ncnc32)[C@H](O)[C@@H]1O)OP(=O)(O)CP(=O)(O)OC[C@H]1O[C@@H](n2cnc3c(N)ncnc32)[C@H](O)[C@@H]1O
–	inactive	60	65	≥ 30	BP(=O)(OP(=O)(O)CP(=O)(O)OC[C@H]1O[C@@H](n2cnc3c(N)ncnc32)C[C@@H]1O)OP(=O)(O)CP(=O)(O)OC[C@H]1O[C@@H](n2cnc3c(N)ncnc32)C[C@@H]1O
13	inactive	60	65	9	Nc1ncnc2c1ncn2[C@@H]1O[C@H](COP(=O)(O)CP(=O)(O)OP(=O)(O)CP(=O)(O)OC[C@H]2O[C@@H](n3cnc4c(N)ncnc43)[C@H](O)[C@@H]2O)[C@@H](O)[C@H]1O
